Measurements of several laboratories.
Target: Calcium/calmodulin-dependent protein kinase kinase 1 (CAMKK1, Homo sapiens, UniProt Q8N5S9)

N#CC1(c2ccccn2)CCN(Cc2cc(C(=O)O)c(=O)n3ccccc23)CC1 — remaining binding (cell-free assay, competition with immobilised ligand; 1 µM): 100%
Cc1nn(C)cc1-c1nc2c(N3CCN(Cc4ccc(Cl)cc4)CC3)c(Cl)cnc2[nH]1 — remaining binding (binding, competition with immobilised ligand; 1 µM): 100%
CC(C)(C)c1cc(C=C(C#N)C#N)cc(Br)c1O — remaining activity (enzyme activity, inhibitor; 0.5 µM): 120%
COc1ncccc1-c1cnn2ccc(N3CCN(C(=O)OC(C)C)CC3)nc12 — remaining binding (binding, competition with immobilised ligand; 1 µM): 77%
Cn1cncc1[C@](O)(COc1ccc(C#N)cc1-c1ccc(OC(F)(F)F)cc1)c1ccc(C#N)cc1 — remaining binding (cell-free assay, competition with immobilised ligand; 1 µM): 77%
O=c1[nH]c2ccccc2n1C1CCN(Cc2ccc(-c3[nH]c4cc5ncnc5cc4nc3-c3ccccc3)cc2)CC1 — remaining signal (cell-free assay; 0.5 µM): 117%
Cn1cc(-c2cccc(N3CCc4c(sc5c4CC(C)(C)C5)C3=O)c2CO)cc(Nc2ccncn2)c1=O — inhibition (enzyme activity, inhibitor; 1 µM): 4%
Nc1ncc(-c2nc(N3CCOCC3)nc(N3CCOCC3)n2)c(C(F)F)n1 — remaining binding (binding, competition with immobilised ligand; 10 µM): 70%
